Measured values from different studies.
Protocols differ between the studies behind these lines.
MET Y1235D: Hepatocyte growth factor receptor (MET, Homo sapiens, UniProt P08581, Y1235D)
MET: Hepatocyte growth factor receptor (MET, Homo sapiens, UniProt P08581)
MET M1250T: Hepatocyte growth factor receptor (MET, Homo sapiens, UniProt P08581, M1250T)

With `CN(C)C(=O)Cn1cc(-c2nc(C3(c4ccc(-c5cnc(N)nc5)cc4)CC3)no2)cn1` the remaining binding was 98% (MET Y1235D; cell-free assay, competition with immobilised ligand; 1 µM).
With `COc1cnc(Nc2cccc(S(N)(=O)=O)c2)nc1N1CCN(c2ccccc2)CC1` the remaining binding was 100% (MET Y1235D; binding, competition with immobilised ligand; 1 µM).
`N[C@H]1CCN(c2nccc(-c3cnn4ncccc34)n2)C1` has a remaining binding of 90% (MET; binding; 1 µM).
The remaining binding of `O=C(NCCCC1CCCCC1)c1ccc(CNC(=O)c2cnn(-c3ccccc3)c2C(F)(F)F)cc1` is reported as 100% (MET Y1235D; cell-free assay, competition with immobilised ligand; 0.1 µM).
With `CN(C)c1nccc(-c2cnc3ncccn23)n1` the remaining binding was 76% (MET Y1235D; binding; 1 µM).
`O=C(NCCCN1CCOCC1)c1ccc(Nc2ncc(Cl)c(-c3ccc(Cl)s3)n2)cc1` gave a remaining binding of 37% (MET; binding, competition with immobilised ligand; 1 µM).
`CN(C)c1nccc(-c2cnn3ncccc23)n1` gave a remaining binding of 100% (MET M1250T; binding; 1 µM).
`C[C@H](NC(=O)c1cnc2n1[C@](C)(Cc1ccc(C#N)cc1)C(=O)N2c1cc(Cl)c(F)c(Cl)c1)C(=O)NC1(c2ccccn2)CC1` has a remaining binding of 100% (MET; cell-free assay, competition with immobilised ligand; 1 µM).
`Cc1cnc(Nc2ccc(C(=O)N3CCC(N4CCCC4)CC3)cc2)nc1-c1cc2ccccc2s1` has a remaining binding of 72% (MET Y1235D; binding, competition with immobilised ligand; 1 µM).
For `CC1CCCN1c1nccc(-c2cnn3ncccc23)n1` (stereo not drawn), the remaining binding was 100% (MET Y1235D; binding; 1 µM).
`COc1ncc2cc3ccccc3nc2c1C#N` gave a remaining binding of 80% (MET Y1235D; cell-free assay, competition with immobilised ligand; 5 µM).
With `O=C(Nc1c[nH]nc1C(=O)NC1CCNCC1)c1cc(F)cc(F)c1` the remaining binding was 100% (MET M1250T; binding, competition with immobilised ligand; 1 µM).
For `CN1CCN(c2ccc(Nc3nccc(-c4ccccc4)n3)cc2C(F)(F)F)CC1`, the remaining binding was 21% (MET Y1235D; binding; 10 µM).
The remaining binding of `Cn1cc(Cl)c2c(Oc3c(F)cc(Nc4cc(Cl)nc(N)n4)cc3F)ccnc21` is reported as 91% (MET Y1235D; cell-free assay, competition with immobilised ligand; 0.1 µM).
The remaining binding of `O=C(c1ccc(Nc2ncc(Cl)c(-c3cc4ccccc4s3)n2)cc1)N1CCC(N2CCCC2)CC1` is reported as 44% (MET Y1235D; binding, competition with immobilised ligand; 1 µM).
The remaining binding of `c1cncc(-c2cccc(Nc3nccc(NC4CCCCC4)n3)c2)c1` is reported as 43% (MET; binding, competition with immobilised ligand; 10 µM).
`C[C@H]1CCN(c2nccc(-c3cnn4ncccc34)n2)C1` gave a remaining binding of 100% (MET Y1235D; binding; 1 µM).
`C[C@H](c1ccc(F)cc1)N(Cc1cccc(C(=O)O)c1)C(=O)c1cnc2ccccc2c1` gave a remaining binding of 93% (MET M1250T; cell-free assay, competition with immobilised ligand; 1 µM).
With `Nc1ncc2c(n1)-c1c([nH]c3ccc(C#CC4CC4)cc13)CCCC2` the remaining binding was 95% (MET M1250T; binding, competition with immobilised ligand; 1 µM).
The remaining binding of `C[C@@H]1CN(c2ccc3ncc(-c4ccc5[nH]nc(C6CC6)c5c4)n3n2)C[C@H](C)O1` is reported as 80% (MET; binding, competition with immobilised ligand; 0.5 µM).
With `COc1cnc(Nc2cccc(S(N)(=O)=O)c2)nc1N1CCN(c2ccccc2)C(=O)C1` the remaining binding was 100% (MET; binding, competition with immobilised ligand; 1 µM).
For `O=C(NCC1CCOCC1)c1n[nH]cc1NC(=O)c1c(F)cccc1F`, the remaining binding was 97% (MET Y1235D; binding, competition with immobilised ligand; 1 µM).
`O=C(c1ccc(Nc2nccc(-c3cc4ccccc4s3)n2)cc1)N1CCC(N2CCCC2)CC1` has a remaining binding of 68% (MET M1250T; binding, competition with immobilised ligand; 1 µM).
The remaining binding of `CC(C)(C)c1ccc(-c2nc(CBr)nn2-c2cccc(O)c2)cc1` is reported as 83% (MET; cell-free assay, competition with immobilised ligand; 10 µM).
The remaining binding of `F[C@@H]1CCN(c2nccc(-c3cnn4ncccc34)n2)C1` is reported as 100% (MET Y1235D; binding; 1 µM).
For `CN(C)C(=O)Cn1cc(-c2nc([C@@](C)(c3ccc(-c4cnc(N)nc4)cc3)C3CC3)no2)cn1`, the remaining binding was 93% (MET M1250T; cell-free assay, competition with immobilised ligand; 1 µM).
The remaining binding of `O=C(c1ccc(Nc2ncc(Cl)c(-c3ccc(Cl)s3)n2)cc1)N1CCC(N2CCCC2)CC1` is reported as 6.9% (MET; binding, competition with immobilised ligand; 1 µM).
With `CCC(=N\O)/C(C)=C/c1ccc(F)cc1` the remaining binding was 88% (MET; cell-free assay, competition with immobilised ligand; 1 µM).
For `CNC(=O)[C@@H]1CC[C@@H](n2c(-c3ccc4cnccc4c3)nc3ccc(C(=O)NCc4cccc(C(N)=O)c4)cc32)C1`, the remaining binding was 100% (MET M1250T; binding, competition with immobilised ligand; 1 µM).
`O=C(NCCCN1CCOCC1)c1ccc(Nc2nccc(-c3cc4ccccc4s3)n2)cc1` gave a remaining binding of 69% (MET M1250T; binding, competition with immobilised ligand; 1 µM).
The remaining binding of `COc1cc(-c2cn(C3CCc4c(F)cccc4N(CC(F)(F)F)C3=O)nn2)ccc1-n1cnc(C)c1` (stereo not drawn) is reported as 100% (MET M1250T; cell-free assay, competition with immobilised ligand; 1 µM).
With `CCN1CCN(Cc2ccc(C(=O)Nc3ccc(C)c(Oc4ccc5c(c4)CC(=O)N5)c3)cc2C(F)(F)F)CC1` the remaining binding was 100% (MET; binding, competition with immobilised ligand; 1 µM).
With `CN(c1nccc(-c2cnn3ncccc23)n1)C1CC1` the remaining binding was 100% (MET M1250T; binding; 1 µM).
